The source made the active and inactive calls. No cut-off for these calls is given here.
Experiments:
PBMC [1] = assay: Immunomodulatory activity in human PBMC assessed as induction of MCP1 at 50 ug/ml after 24 hrs; assay type: functional, cell-based
In short: (§1)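 Human PBMCs plated at 5 × 10^6 cells/mL; compounds dissolved in PBS added at various concentrations, 37 °C for 24 h. Supernatant cytokines/chemokines quantified with human Luminex multiplex kit.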

[2] = biological target: T1, Toll-like receptor 9 (Mus musculus) (UniProt Q9EQU3); assay: Activation of mouse TLR9 expressed in HEK293 assessed as induction of NF-kappaB activity reporter gene assay; assay type: cell-based
T1 sequence (whole entry): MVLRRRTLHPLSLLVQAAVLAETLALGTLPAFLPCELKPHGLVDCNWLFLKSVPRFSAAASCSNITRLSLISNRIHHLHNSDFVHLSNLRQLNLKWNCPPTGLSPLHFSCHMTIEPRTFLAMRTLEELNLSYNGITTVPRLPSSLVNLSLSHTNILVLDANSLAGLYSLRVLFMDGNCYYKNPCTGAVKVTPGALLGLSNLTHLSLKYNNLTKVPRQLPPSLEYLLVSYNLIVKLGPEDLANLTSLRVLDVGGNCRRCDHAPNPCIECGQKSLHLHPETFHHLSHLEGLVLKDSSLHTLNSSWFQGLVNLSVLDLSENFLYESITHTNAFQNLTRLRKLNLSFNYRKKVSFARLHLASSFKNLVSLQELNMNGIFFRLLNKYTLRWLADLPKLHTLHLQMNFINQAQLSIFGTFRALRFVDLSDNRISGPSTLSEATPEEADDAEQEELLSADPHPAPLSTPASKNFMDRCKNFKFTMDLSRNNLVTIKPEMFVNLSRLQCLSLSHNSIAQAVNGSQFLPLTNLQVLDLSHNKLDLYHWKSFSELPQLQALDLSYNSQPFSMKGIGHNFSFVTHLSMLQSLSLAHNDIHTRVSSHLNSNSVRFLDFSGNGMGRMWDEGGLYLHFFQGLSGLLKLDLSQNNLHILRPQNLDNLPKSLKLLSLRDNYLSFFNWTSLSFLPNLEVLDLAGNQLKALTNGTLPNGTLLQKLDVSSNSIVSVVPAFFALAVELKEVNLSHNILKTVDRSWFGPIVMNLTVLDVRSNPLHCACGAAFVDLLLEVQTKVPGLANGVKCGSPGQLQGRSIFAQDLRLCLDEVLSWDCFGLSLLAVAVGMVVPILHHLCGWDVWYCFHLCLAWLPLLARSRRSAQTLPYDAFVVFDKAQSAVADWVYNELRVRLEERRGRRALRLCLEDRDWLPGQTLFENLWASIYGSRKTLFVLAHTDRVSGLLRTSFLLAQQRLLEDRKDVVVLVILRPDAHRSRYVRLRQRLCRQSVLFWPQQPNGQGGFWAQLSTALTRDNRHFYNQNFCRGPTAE

[3] = biological target: T2, Toll-like receptor 7 (Homo sapiens) (UniProt Q9NYK1); assay: Activation of human TLR7 expressed in HEK293XL assessed as fold induction of NF-kappaB activity at 50 ug/ml after 18 hrs by reporter gene assay relative to control
T2 sequence (whole entry): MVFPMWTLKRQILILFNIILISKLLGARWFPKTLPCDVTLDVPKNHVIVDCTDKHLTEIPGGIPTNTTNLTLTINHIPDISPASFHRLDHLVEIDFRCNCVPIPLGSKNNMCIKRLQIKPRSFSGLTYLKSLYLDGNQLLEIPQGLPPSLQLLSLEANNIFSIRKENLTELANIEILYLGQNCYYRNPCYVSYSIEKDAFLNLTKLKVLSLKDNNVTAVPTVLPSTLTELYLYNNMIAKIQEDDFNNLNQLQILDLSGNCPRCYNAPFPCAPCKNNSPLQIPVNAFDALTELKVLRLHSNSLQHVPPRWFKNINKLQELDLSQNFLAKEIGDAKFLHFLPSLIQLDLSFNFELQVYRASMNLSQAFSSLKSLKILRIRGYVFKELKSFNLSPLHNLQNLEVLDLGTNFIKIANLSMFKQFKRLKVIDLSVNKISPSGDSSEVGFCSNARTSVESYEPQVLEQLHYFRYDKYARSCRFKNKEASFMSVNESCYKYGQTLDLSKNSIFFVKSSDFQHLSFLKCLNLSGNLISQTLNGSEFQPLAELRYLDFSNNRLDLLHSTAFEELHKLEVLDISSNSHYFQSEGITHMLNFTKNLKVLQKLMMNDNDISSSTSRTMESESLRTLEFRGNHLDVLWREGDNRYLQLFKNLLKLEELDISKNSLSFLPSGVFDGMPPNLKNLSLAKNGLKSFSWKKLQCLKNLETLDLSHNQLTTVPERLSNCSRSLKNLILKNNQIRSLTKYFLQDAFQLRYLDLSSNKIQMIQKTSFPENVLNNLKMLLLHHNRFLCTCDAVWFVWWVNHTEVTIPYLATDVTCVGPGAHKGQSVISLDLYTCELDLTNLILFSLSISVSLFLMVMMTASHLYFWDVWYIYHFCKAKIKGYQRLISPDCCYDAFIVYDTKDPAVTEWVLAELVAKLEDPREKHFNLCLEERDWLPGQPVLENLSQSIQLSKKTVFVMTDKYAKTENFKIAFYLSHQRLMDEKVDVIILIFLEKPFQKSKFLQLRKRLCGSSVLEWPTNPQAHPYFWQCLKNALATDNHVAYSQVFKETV
In short: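 HEK293 cells stably expressing human TLR7 or TLR8, transiently transfected with SEAP reporter plasmid; medium replaced, SIMRA compounds added, 18 h incubation. Supernatant SEAP measured by QuantiBlue; expressed as fold increase in NF-κB activity over PBS control. Tabulated data at 50 μg/mL, representative of three independent experiments.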

Homo sapiens [4] = species: Homo sapiens; assay: Immunostimulatory activity in human pDC assessed as induction of IL6 at 100 ug/ml after 24 hrs; assay type: functional
In short: (§2)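 Human pDCs plated at 1 × 10^6 cells/mL; compounds in PBS added, 37 °C for 24 h; supernatant cytokines/chemokines by human Luminex multiplex kit.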

Homo sapiens [5] = species: Homo sapiens; assay: Immunostimulatory activity in human pDC assessed as induction of IP10 at 100 ug/ml after 24 hrs; assay type: functional; in short: as §2
PBMC [6] = assay: Immunomodulatory activity in human PBMC assessed as induction of IL1-beta at 50 ug/ml after 24 hrs; assay type: functional, cell-based; in short: as §1
PBMC [7] = assay: Immunomodulatory activity in human PBMC assessed as induction of IL6 at 50 ug/ml after 24 hrs; assay type: functional, cell-based; in short: as §1
PBMC [8] = assay: Immunomodulatory activity in human PBMC assessed as induction of TNFalpha at 100 ug/ml after 24 hrs; assay type: functional, cell-based; in short: as §1
Homo sapiens [9] = species: Homo sapiens; assay: Immunostimulatory activity in human mDC assessed as induction of IL6 at 100 ug/ml after 24 hrs; assay type: functional
In short: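 Human mDCs isolated from PBMCs by CD19+ B-cell depletion then BDCA1 positive selection; plated at 1 × 10^6 cells/mL, compounds in PBS, 37 °C for 24 h; supernatant cytokines by human Luminex multiplex. Representative of four independent experiments.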

Homo sapiens [10] = species: Homo sapiens; assay: Immunostimulatory activity in human pDC assessed as induction of IFNalpha at 100 ug/ml after 24 hrs; assay type: functional; in short: as §2
PBMC [11] = assay: Immunomodulatory activity in human PBMC assessed as induction of IL12 at 50 ug/ml after 24 hrs; assay type: functional, cell-based; in short: as §1

| SMILES | Activity (PBMC [1]) [pg/mL] | Activity [2] | fold change (FC) [3] | Activity (Homo sapiens [4]) | Activity (Homo sapiens [5]) | Activity (PBMC [6]) [pg/mL] | Activity (PBMC [7]) [pg/mL] | Activity (PBMC [8]) [pg/mL] | Activity (Homo sapiens [9]) | Activity (Homo sapiens [10]) | Activity (PBMC [11]) [pg/mL] |
| --- | --- | --- | --- | --- | --- | --- | --- | --- | --- | --- | --- |
| Nc1ccn([C@@H]2O[C@H](COP(=O)(S)O[C@H]3[C@@H](O)[C@H](n4cnc5c(N)ncnc54)O[C@@H]3CO)[C@@H](OP(=O)(S)OC[C@H]3O[C@@H](n4ccc(=O)[nH]c4=O)[C@H](O)[C@@H]3OP(=O)(S)OC[C@H]3O[C@@H](n4ccc5c(=O)[nH]c(N)nc54)[C@H](O)[C@@H]3OP(=O)(S)OC[C@H]3O[C@@H](n4ccc(N)nc4=O)[C@H](O)[C@@H]3OP(=O)(S)OC[C@H]3O[C@@H](n4ccc5c(=O)[nH]c(N)nc54)[C@H](O)[C@@H]3OP(=O)(S)OC[C@H]3O[C@@H](n4cnc5c(N)ncnc54)[C@H](O)[C@@H]3OP(=O)(S)OC[C@H]3O[C@@H](n4ccc5c(=O)[nH]c(N)nc54)[C@H](O)[C@@H]3OP(=O)(S)OC[C@H]3O[C@@H](n4ccc(N)nc4=O)[C@H](O)[C@@H]3OP(=O)(S)OC[C@H]3O[C@@H](n4ccc(=O)[nH]c4=O)[C@H](O)[C@@H]3OP(=O)(S)OC[C@H]3O[C@@H](n4ccc(=O)[nH]c4=O)[C@H](O)[C@@H]3OP(=O)(S)OCC(O)COP(=O)(S)O[C@H]3[C@@H](O)[C@H](n4ccc(=O)[nH]c4=O)O[C@@H]3COP(=O)(S)O[C@H]3[C@@H](O)[C@H](n4ccc(=O)[nH]c4=O)O[C@@H]3COP(=O)(S)O[C@H]3[C@@H](O)[C@H](n4ccc(N)nc4=O)O[C@@H]3COP(=O)(S)O[C@H]3[C@@H](O)[C@H](n4ccc5c(=O)[nH]c(N)nc54)O[C@@H]3COP(=O)(S)O[C@H]3[C@@H](O)[C@H](n4cnc5c(N)ncnc54)O[C@@H]3COP(=O)(S)O[C@H]3[C@@H](O)[C@H](n4ccc5c(=O)[nH]c(N)nc54)O[C@@H]3COP(=O)(S)O[C@H]3[C@@H](O)[C@H](n4ccc(N)nc4=O)O[C@@H]3COP(=O)(S)O[C@H]3[C@@H](O)[C@H](n4ccc5c(=O)[nH]c(N)nc54)O[C@@H]3COP(=O)(S)O[C@H]3[C@@H](O)[C@H](n4ccc(=O)[nH]c4=O)O[C@@H]3COP(=O)(S)O[C@H]3[C@@H](O)[C@H](n4ccc(N)nc4=O)O[C@@H]3COP(=O)(S)O[C@H]3[C@@H](O)[C@H](n4cnc5c(N)ncnc54)O[C@@H]3CO)[C@H]2O)c(=O)n1 (stereo partly specified) | 51400 | inactive | 27 | Active | Active | 196 | 2580 | 43.5 | Active | Active | 337 |
| Nc1ccn([C@@H]2O[C@H](COP(=O)(S)O[C@H]3[C@@H](O)[C@H](n4cnc5c(=O)[nH]c(N)nc54)O[C@@H]3COP(=O)(S)O[C@H]3[C@@H](O)[C@H](n4ccc(=O)[nH]c4=O)O[C@@H]3COP(=O)(S)OCCCO)[C@@H](OP(=O)(S)OC[C@H]3O[C@@H](n4ccc(=O)[nH]c4=O)[C@H](O)[C@@H]3OP(=O)(S)OC[C@H]3O[C@@H](n4cnc5c(=O)[nH]c(N)nc54)[C@H](O)[C@@H]3OP(=O)(S)OC[C@H]3O[C@@H](n4ccc(N)nc4=O)[C@H](O)[C@@H]3OP(=O)(S)OC[C@H]3O[C@@H](n4ccc(=O)[nH]c4=O)[C@H](O)[C@@H]3OP(=O)(S)OC[C@H]3O[C@@H](n4ccc(=O)[nH]c4=O)[C@H](O)[C@@H]3OP(=O)(S)OC[C@H]3O[C@@H](n4cnc5c(=O)[nH]c(N)nc54)[C@H](O)[C@@H]3OP(=O)(S)OC[C@H]3O[C@@H](n4ccc(=O)[nH]c4=O)[C@H](O)[C@@H]3OP(=O)(S)OC[C@H]3O[C@@H](n4cnc5c(=O)[nH]c(N)nc54)[C@H](O)[C@@H]3OP(=O)(S)OCC(O)COP(=O)(S)O[C@H]3[C@@H](O)[C@H](n4cnc5c(=O)[nH]c(N)nc54)O[C@@H]3COP(=O)(S)O[C@H]3[C@@H](O)[C@H](n4ccc(=O)[nH]c4=O)O[C@@H]3COP(=O)(S)O[C@H]3[C@@H](O)[C@H](n4cnc5c(=O)[nH]c(N)nc54)O[C@@H]3COP(=O)(S)O[C@H]3[C@@H](O)[C@H](n4ccc(=O)[nH]c4=O)O[C@@H]3COP(=O)(S)O[C@H]3[C@@H](O)[C@H](n4ccc(=O)[nH]c4=O)O[C@@H]3COP(=O)(S)O[C@H]3[C@@H](O)[C@H](n4ccc(N)nc4=O)O[C@@H]3COP(=O)(S)O[C@H]3[C@@H](O)[C@H](n4cnc5c(=O)[nH]c(N)nc54)O[C@@H]3COP(=O)(S)O[C@H]3[C@@H](O)[C@H](n4ccc(=O)[nH]c4=O)O[C@@H]3COP(=O)(S)O[C@H]3[C@@H](O)[C@H](n4ccc(N)nc4=O)O[C@@H]3COP(=O)(S)O[C@H]3[C@@H](O)[C@H](n4cnc5c(=O)[nH]c(N)nc54)O[C@@H]3COP(=O)(S)O[C@H]3[C@@H](O)[C@H](n4ccc(=O)[nH]c4=O)O[C@@H]3COP(=O)(S)OCCCO)[C@H]2O)c(=O)n1 (stereo partly specified) | 46700 | inactive | 0.5 | Active | Active | 568 | 3980 | 260 | Active |  | 570 |

— ChEMBL document CHEMBL1154352, “Toll-like receptor 7 selective synthetic oligoribonucleotide agonists: synthesis and structure-activity relationship studies” (J Med Chem, 2009)
